What was measured:
[1] = test system: Plasmodium falciparum; experiment: Antiplasmodial activity against chloroquine-resistant asexual erythrocytic stage of Plasmodium falciparum Dd2 assessed as parasite growth inhibition by parasite lactate dehydrogenase assay; format: functional, organism-based
In short: (§1)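 Asexual erythrocytic cultures were maintained continuously by a modified Trager–Jensen method. Samples came from 20 mg/mL DMSO stocks and were serially diluted 2-fold in complete medium over 10 concentrations, from 100 µg/mL down to 0.20 µg/mL; some started at 1000 µg/mL. Reference drugs started at 100 ng/mL. Read-out was modified pLDH. IC50 came from full dose-response curves, run in triplicate on two occasions.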

[2] = test system: Plasmodium falciparum; experiment: Resistance index, ratio of IC50 for chloroquine-resistant asexual erythrocytic stage of Plasmodium falciparum Dd2 to IC50 for chloroquine-sensitive asexual erythrocytic stage of Plasmodium falciparum NF54; format: functional
[3] = test system: Plasmodium falciparum; experiment: Antiplasmodial activity against chloroquine-sensitive asexual erythrocytic stage of Plasmodium falciparum NF54 assessed as parasite growth inhibition by parasite lactate dehydrogenase assay; format: functional, organism-based; in short: as §1
[4] = test system: Plasmodium falciparum; experiment: Potency index, ratio of chloroquine IC50 to compound IC50 for chloroquine-resistant asexual erythrocytic stage of Plasmodium falciparum Dd2

What does the source list for Clc1ccc2c(NCc3cn(CCN4CCOCC4)nn3)ccnc2c1?
IC50 [1]: 1300 nM; Ratio IC50 [2]: 1.4; IC50 [3]: 1760 nM

With Clc1ccc2c(NCc3cn(CCN4CCCCC4)nn3)ccnc2c1 as the compound, how does the “Ratio IC50” value [4] read?
The value was 3.

And the IC50 [1]?
Its IC50 is 51.6 nM.

And the “Ratio IC50” value [2]?
Its value is 5.1.

And the IC50 [3]?
The IC50 was 10.2 nM.

With Clc1ccc2c(NCc3cn(CCCN4CCCCC4)nn3)ccnc2c1 as the compound, how does the IC50 [1] read?
Its IC50 is 8.9 nM.

And the “Ratio IC50” value [2]?
Its value is 14.

And the IC50 [3]?
The IC50 was 123 nM.

Which results are given for Clc1ccc2c(NCc3cn(CCN4CCCC4)nn3)ccnc2c1?
Ratio IC50 [4]: 3; IC50 [1]: 69.3 nM; Ratio IC50 [2]: 4.3; IC50 [3]: 16.2 nM

For Clc1ccc2c(NCc3cn(CCCN4CCCC4)nn3)ccnc2c1, which IC50 [1] is on record?
Its IC50 is 18.4 nM.

What about the “Ratio IC50” value [2] of the same compound?
The value was 8.1.

What about the IC50 [3] of the same compound?
Its IC50 is 149 nM.

With CCN(CC)CCn1cc(CNc2ccnc3cc(Cl)ccc23)nn1 as the compound, how does the “Ratio IC50” value [4] read?
The value was 3.

What about the IC50 [1] of the same compound?
The IC50 was 53.5 nM.

And the “Ratio IC50” value [2]?
The value was 5.5.

What about the IC50 [3] of the same compound?
The IC50 was 9.8 nM.

Which IC50 [1] does the source give for CCN(CC)CCCn1cc(CNc2ccnc3cc(Cl)ccc23)nn1 here?
Its IC50 is 1980 nM.

And the “Ratio IC50” value [2]?
The value was 2.7.

What about the IC50 [3] of the same compound?
The IC50 was 5330 nM.

With Clc1ccc2c(NCc3cn(CCCN4CCOCC4)nn3)ccnc2c1 as the compound, how does the IC50 [1] read?
Its IC50 is 77.7 nM.

And the “Ratio IC50” value [2]?
The value was 3.3.

And the IC50 [3]?
The IC50 was 261 nM.

With CN(CCn1cc(CNc2ccnc3cc(Cl)ccc23)nn1)c1ccccc1 as the compound, how does the IC50 [1] read?
The IC50 was 380 nM.

What about the “Ratio IC50” value [2] of the same compound?
Its value is 1.3.

What about the IC50 [3] of the same compound?
Its IC50 is 492 nM.

What does the source list for CN(CCCn1cc(CNc2ccnc3cc(Cl)ccc23)nn1)c1ccccc1?
IC50 [1]: 165 nM; Ratio IC50 [2]: 1.8; IC50 [3]: 305 nM

CN(CCn1cc(CNc2ccnc3cc(Cl)ccc23)nn1)Cc1ccccc1 was tested. Which IC50 [1] did it give?
The IC50 was 151 nM.

What about the “Ratio IC50” value [2] of the same compound?
Its value is 1.4.

And the IC50 [3]?
Its IC50 is 216 nM.

What does the source list for CN(CCCn1cc(CNc2ccnc3cc(Cl)ccc23)nn1)Cc1ccccc1?
Ratio IC50 [4]: 3; IC50 [1]: 50.8 nM; Ratio IC50 [2]: 3.4; IC50 [3]: 15 nM

What does the source list for Clc1ccc2c(NCc3cn(CCN(Cc4ccccc4)Cc4ccccc4)nn3)ccnc2c1?
Ratio IC50 [4]: 3; IC50 [1]: 78.6 nM; Ratio IC50 [2]: 0.6; IC50 [3]: 140 nM

With Clc1ccc2c(NCc3cn(CCCN(Cc4ccccc4)Cc4ccccc4)nn3)ccnc2c1 as the compound, how does the IC50 [1] read?
Its IC50 is 114 nM.

And the “Ratio IC50” value [2]?
The value was 20.

What about the IC50 [3] of the same compound?
Its IC50 is 2240 nM.

With Clc1ccc2c(NCc3cn(CCCN4c5ccccc5CCc5ccccc54)nn3)ccnc2c1 as the compound, how does the “Ratio IC50” value [4] read?
Its value is 3.

What about the IC50 [1] of the same compound?
Its IC50 is 74.1 nM.

What about the “Ratio IC50” value [2] of the same compound?
Its value is 1.2.

What about the IC50 [3] of the same compound?
The IC50 was 64.3 nM.

Which IC50 [1] does the source give for C[C@H]1[C@H](OC(=O)CCC(=O)O)O[C@@H]2O[C@@]3(C)CC[C@H]4[C@H](C)CC[C@@H]1[C@@]24OO3 [ARTESUNATE] here?
The IC50 was 24.2 nM.

And the “Ratio IC50” value [2]?
The value was 4.6.

And the IC50 [3]?
The IC50 was less than 5.2 nM.

— ChEMBL document CHEMBL3596109, “In vitro antiplasmodial activity of triazole-linked chloroquinoline derivatives synthesized from 7-chloro-N-(prop-2-yn-1-yl)quinolin-4-amine” (Bioorg Med Chem, 2015)
